Values after ≈ are worked out from the molar mass of the structure shown.
How the values were obtained:
Micrococcus luteus = test: Antibacterial activity against Sarcina lutea ATCC 934 at 5 mg/ml after 24 hrs by agar disc diffusion method; type: functional; settings: ATCC 934, 24 h, read-out: DIZ
How it was run: (§1)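 Agar well-diffusion using 1 cm wells, each loaded with 100 of compound solution (5 mg/mL in DMF). Bacteria were maintained on nutrient agar and plated as a standard suspension. Plates were incubated 24 h at 35 °C, and inhibition zone diameters were measured.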

Escherichia coli = test: Antibacterial activity against Escherichia coli NCTC 10416 at 5 mg/ml after 24 hrs by agar disc diffusion method; type: functional; settings: NCTC 10416, 24 h, read-out: DIZ; how it was run: as §1
Bacillus subtilis = test: Antibacterial activity against Bacillus subtilis NCTC 1040 at 5 mg/ml after 24 hrs by agar disc diffusion method; type: functional; settings: NCTC 1040, 24 h, read-out: DIZ; how it was run: as §1
Candida albicans = test: Antifungal activity against Candida albicans IMRU 3669 at 5 mg/ml by agar disc diffusion method; type: functional; settings: read-out: DIZ
[1] = Antitumor activity against mouse EAC cells assessed as inhibition of cell viability at 100 ug/ml by Trypan blue assay; type: functional; settings: Ehrlich
How it was run: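 EAC cells were taken by needle aspiration of ascitic fluid from preinoculated mice and diluted 1:10 in saline. Then 0.1 mL of cell suspension, 0.8 mL RPMI 1640 and 0.1 mL compound were incubated 2 h at 37 °C. Dead cells were counted by trypan blue exclusion, and % non-viable = non-viable/total cells × 100.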

Aspergillus flavus = test: Antifungal activity against Aspergillus flavus at 5 mg/ml by agar disc diffusion method; type: functional; settings: read-out: DIZ
Staphylococcus aureus = test: Antibacterial activity against Staphylococcus aureus NCTC 7447 at 5 mg/ml after 24 hrs by agar disc diffusion method; type: functional; settings: NCTC 7447, 24 h, read-out: DIZ; how it was run: as §1
HEp-2 [2] = test: Cytotoxicity against human Hep2 cells assessed as surviving fraction at 12.5 ug/ml after 48 hrs by SRB assay relative to control; type: functional
How it was run: (§2)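 SRB assay per Skehan: compounds at 5.0, 12.5, 25 and 50 were added to cell monolayers in triplicate wells per dose for 48 h at 37 °C, 5% CO2. Cells were then fixed and stained with SRB, excess stain was removed with acetic acid, and bound dye was recovered in Tris EDTA. Surviving fraction was plotted against concentration, and IC50 was read from the dose–response curves.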

HepG2 [3] = test: Cytotoxicity against human HepG2 cells assessed as surviving fraction at 50 ug/ml after 48 hrs by SRB assay relative to control; type: functional; how it was run: as §2
HepG2 [4] = test: Cytotoxicity against human HepG2 cells assessed as surviving fraction at 5 ug/ml after 48 hrs by SRB assay relative to control; type: functional; how it was run: as §2
HCT-116 [5] = test: Cytotoxicity against human HCT116 cells after 48 hrs by SRB assay; type: functional, cell-based; settings: HCT-116, 48 h; how it was run: as §2
HCT-116 [6] = test: Cytotoxicity against human HCT116 cells assessed as surviving fraction at 5 ug/ml after 48 hrs by SRB assay relative to control; type: functional; how it was run: as §2
HEp-2 [7] = test: Cytotoxicity against human Hep2 cells after 48 hrs by SRB assay; type: functional, cell-based; settings: HEp-2, 48 h; how it was run: as §2
HEp-2 [8] = test: Cytotoxicity against human Hep2 cells assessed as surviving fraction at 25 ug/ml after 48 hrs by SRB assay relative to control; type: functional; how it was run: as §2
HEp-2 [9] = test: Cytotoxicity against human Hep2 cells assessed as surviving fraction at 5 ug/ml after 48 hrs by SRB assay relative to control; type: functional; how it was run: as §2
HepG2 [10] = test: Cytotoxicity against human HepG2 cells assessed as surviving fraction at 12.5 ug/ml after 48 hrs by SRB assay relative to control; type: functional; how it was run: as §2
HepG2 [11] = test: Cytotoxicity against human HepG2 cells after 48 hrs by SRB assay; type: functional, cell-based; settings: HepG2, 48 h; how it was run: as §2
HeLa [12] = test: Cytotoxicity against human HeLa cells after 48 hrs by SRB assay; type: functional, cell-based; how it was run: as §2
HeLa [13] = test: Cytotoxicity against human HeLa cells assessed as surviving fraction at 50 ug/ml after 48 hrs by SRB assay relative to control; type: functional; how it was run: as §2
MCF7 [14] = test: Cytotoxicity against human MCF7 cells assessed as surviving fraction at 25 ug/ml after 48 hrs by SRB assay relative to control; type: functional; how it was run: as §2
MCF7 [15] = test: Cytotoxicity against human MCF7 cells assessed as surviving fraction at 50 ug/ml after 48 hrs by SRB assay relative to control; type: functional; how it was run: as §2
MCF7 [16] = test: Cytotoxicity against human MCF7 cells assessed as surviving fraction at 5 ug/ml after 48 hrs by SRB assay relative to control; type: functional; how it was run: as §2
HEp-2 [17] = test: Cytotoxicity against human Hep2 cells assessed as surviving fraction at 50 ug/ml after 48 hrs by SRB assay relative to control; type: functional; how it was run: as §2
HeLa [18] = test: Cytotoxicity against human HeLa cells assessed as surviving fraction at 25 ug/ml after 48 hrs by SRB assay relative to control; type: functional; how it was run: as §2
HCT-116 [19] = test: Cytotoxicity against human HCT116 cells assessed as surviving fraction at 25 ug/ml after 48 hrs by SRB assay relative to control; type: functional; how it was run: as §2
HCT-116 [20] = test: Cytotoxicity against human HCT116 cells assessed as surviving fraction at 12.5 ug/ml after 48 hrs by SRB assay relative to control; type: functional; how it was run: as §2
HepG2 [21] = test: Cytotoxicity against human HepG2 cells assessed as surviving fraction at 25 ug/ml after 48 hrs by SRB assay relative to control; type: functional; how it was run: as §2
MCF7 [22] = test: Cytotoxicity against human MCF7 cells assessed as surviving fraction at 12.5 ug/ml after 48 hrs by SRB assay relative to control; type: functional; how it was run: as §2
HCT-116 [23] = test: Cytotoxicity against human HCT116 cells assessed as surviving fraction at 50 ug/ml after 48 hrs by SRB assay relative to control; type: functional; how it was run: as §2
HeLa [24] = test: Cytotoxicity against human HeLa cells assessed as surviving fraction at 12.5 ug/ml after 48 hrs by SRB assay relative to control; type: functional; how it was run: as §2
HeLa [25] = test: Cytotoxicity against human HeLa cells assessed as surviving fraction at 5 ug/ml after 48 hrs by SRB assay relative to control; type: functional; how it was run: as §2
MCF7 [26] = test: Cytotoxicity against human MCF7 cells after 48 hrs by SRB assay; type: functional, cell-based; settings: MCF7, 48 h; how it was run: as §2

SMILES: N=C1C(=S)N(c2ccc(I)cc2)C(=O)N1Cc1ccccc1
- zone of inhibition at 5000 µg/mL (Micrococcus luteus): 12 mm
- zone of inhibition at 5000 µg/mL (Escherichia coli): 14 mm
- zone of inhibition at 5000 µg/mL (Bacillus subtilis): 15 mm
- zone of inhibition at 5000 µg/mL (Candida albicans): 13 mm
- inhibition at 100 µg/mL [1]: 30%
- zone of inhibition at 5000 µg/mL (Aspergillus flavus): 15 mm
- zone of inhibition at 5000 µg/mL (Staphylococcus aureus): 15 mm

SMILES: COc1ccc(N2C(=N)C(=S)N(c3ccc(I)cc3)C2=O)cc1
- zone of inhibition at 5000 µg/mL (Micrococcus luteus): 18 mm
- zone of inhibition at 5000 µg/mL (Escherichia coli): 19 mm
- zone of inhibition at 5000 µg/mL (Bacillus subtilis): 19.5 mm
- zone of inhibition at 5000 µg/mL (Candida albicans): 23 mm
- inhibition at 100 µg/mL [1]: 20%
- zone of inhibition at 5000 µg/mL (Aspergillus flavus): 18 mm
- zone of inhibition at 5000 µg/mL (Staphylococcus aureus): 18.5 mm

SMILES: COc1ccc(N2C(=N)C(=S)N(c3ccccc3)C2=O)cc1
- zone of inhibition at 5000 µg/mL (Micrococcus luteus): 25 mm
- zone of inhibition at 5000 µg/mL (Escherichia coli): 25 mm
- zone of inhibition at 5000 µg/mL (Bacillus subtilis): 19 mm
- zone of inhibition at 5000 µg/mL (Candida albicans): 21 mm
- inhibition at 100 µg/mL [1]: 50%
- zone of inhibition at 5000 µg/mL (Aspergillus flavus): 18 mm
- zone of inhibition at 5000 µg/mL (Staphylococcus aureus): 18 mm

SMILES: COc1ccc(N2C(=O)N(c3ccc(SC)cc3)C(=N)C2=S)c(OC)c1
- Activity (HEp-2 [2]): 0.49
- Activity (HepG2 [3]): 0.24
- zone of inhibition at 5000 µg/mL (Micrococcus luteus): 18 mm
- Activity (HepG2 [4]): 0.69
- IC50 (HCT-116 [5]): 10.6 µg/mL (≈ 27.4 µM)
- zone of inhibition at 5000 µg/mL (Escherichia coli): 19 mm
- Activity (HCT-116 [6]): 0.74
- zone of inhibition at 5000 µg/mL (Bacillus subtilis): 18 mm
- zone of inhibition at 5000 µg/mL (Candida albicans): 20 mm
- inhibition at 100 µg/mL [1]: 70%
- IC50 (HEp-2 [7]): 12.1 µg/mL (≈ 31.2 µM)
- Activity (HEp-2 [8]): 0.2
- Activity (HEp-2 [9]): 0.71
- zone of inhibition at 5000 µg/mL (Aspergillus flavus): 14 mm
- Activity (HepG2 [10]): 0.47
- IC50 (HepG2 [11]): 11.8 µg/mL (≈ 30.5 µM)
- IC50 (HeLa [12]): 9.83 µg/mL (≈ 25.4 µM)
- Activity (HeLa [13]): 0.22
- Activity (MCF7 [14]): 0.19
- Activity (MCF7 [15]): 0.28
- Activity (MCF7 [16]): 0.68
- Activity (HEp-2 [17]): 0.27
- Activity (HeLa [18]): 0.2
- Activity (HCT-116 [19]): 0.24
- Activity (HCT-116 [20]): 0.42
- Activity (HepG2 [21]): 0.19
- Activity (MCF7 [22]): 0.49
- Activity (HCT-116 [23]): 0.35
- zone of inhibition at 5000 µg/mL (Staphylococcus aureus): 18 mm
- Activity (HeLa [24]): 0.37
- Activity (HeLa [25]): 0.74
- IC50 (MCF7 [26]): 12 µg/mL (≈ 31 µM)

SMILES: N=C1C(=S)N(c2ccc(Br)cc2)C(=O)N1Cc1ccccc1
- zone of inhibition at 5000 µg/mL (Micrococcus luteus): 18 mm
- zone of inhibition at 5000 µg/mL (Escherichia coli): 18.5 mm
- zone of inhibition at 5000 µg/mL (Bacillus subtilis): 17 mm
- zone of inhibition at 5000 µg/mL (Candida albicans): 17 mm
- inhibition at 100 µg/mL [1]: 45%
- zone of inhibition at 5000 µg/mL (Aspergillus flavus): 15 mm
- zone of inhibition at 5000 µg/mL (Staphylococcus aureus): 15.5 mm

SMILES: CSc1ccc(N2C(=N)C(=S)N(c3ccc(Br)cc3)C2=O)cc1
- zone of inhibition at 5000 µg/mL (Micrococcus luteus): 15 mm
- zone of inhibition at 5000 µg/mL (Escherichia coli): 15.5 mm
- zone of inhibition at 5000 µg/mL (Bacillus subtilis): 19.5 mm
- zone of inhibition at 5000 µg/mL (Candida albicans): 16 mm
- inhibition at 100 µg/mL [1]: 40%
- zone of inhibition at 5000 µg/mL (Aspergillus flavus): 15 mm
- zone of inhibition at 5000 µg/mL (Staphylococcus aureus): 19 mm

SMILES: Cc1ccc(N2C(=N)C(=S)N(c3ccc(Br)cc3)C2=O)cc1
- zone of inhibition at 5000 µg/mL (Micrococcus luteus): 14 mm
- zone of inhibition at 5000 µg/mL (Escherichia coli): 16.5 mm
- zone of inhibition at 5000 µg/mL (Bacillus subtilis): 18 mm
- zone of inhibition at 5000 µg/mL (Candida albicans): 14 mm
- inhibition at 100 µg/mL [1]: 20%
- zone of inhibition at 5000 µg/mL (Aspergillus flavus): 15 mm
- zone of inhibition at 5000 µg/mL (Staphylococcus aureus): 18 mm

SMILES: CSc1ccc(N2C(=N)C(=S)N(c3ccc(Cl)cc3)C2=O)cc1
- zone of inhibition at 5000 µg/mL (Micrococcus luteus): 15 mm
- zone of inhibition at 5000 µg/mL (Escherichia coli): 15.5 mm
- zone of inhibition at 5000 µg/mL (Bacillus subtilis): 16.5 mm
- zone of inhibition at 5000 µg/mL (Candida albicans): 16.5 mm
- inhibition at 100 µg/mL [1]: 20%
- zone of inhibition at 5000 µg/mL (Aspergillus flavus): 15 mm
- zone of inhibition at 5000 µg/mL (Staphylococcus aureus): 16 mm
